Active and inactive are the calls of the source. The rule behind the calls is not given here.
System: Voltage-gated calcium channel
Assay: Inhibition of VGCC in human SHSY-5Y cells assessed as reduction of K+-evoked cytosolic ca2+ at 1 uM incubated for 10 mins prior to KCl addition by Fluo-4-AM probe-based fluorescence analysis
Assay type: cell-based
Summary of the method: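 SH-SY5Y cells at confluence (48 h after seeding) loaded with 10 μM Fluo-4/AM plus 0.2% pluronic in Krebs–HEPES (pH 7.4) for 45 min at 37 °C, then washed. Compound at 1 μM for 10 min, then KCl 70 mM. Ex 485/em 520 nm; signal normalized to Fmax (Triton X-100) minus Fmin (MnCl2). At least six experiments versus K+ response without compound.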

**Q.** Which “inhibition (INH)” value does the source give for `Brc1ccc2[nH]cc(CN3CCCCC3)c2c1` here?
**A.** 7%

**Q.** Which “inhibition (INH)” value does the source give for `CN(C)Cc1cn(CCCCN2CCCCC2)c2ccc(Br)cc12` here?
**A.** 14%

**Q.** With `CN(C)Cc1cn(Cc2ccccc2)c2ccc(Br)cc12` as the compound, how does the “inhibition (INH)” value read?
**A.** 38%

**Q.** With `CCCCn1cc(CN2CCCCC2)c2cc(Br)ccc21` as the compound, how does the “inhibition (INH)” value read?
**A.** 63%

**Q.** Which “inhibition (INH)” value does the source give for `CCOC(=O)CCCn1cc(CN(C)C)c2cc(Br)ccc21` here?
**A.** 13%

**Q.** Which “inhibition (INH)” value does the source give for `C#CCn1cc(CN(C)C)c2cc(C)ccc21` here?
**A.** 14%

**Q.** With `CN(C)Cc1c[nH]c2ccccc12` [GRAMINE] as the compound, how does the “inhibition (INH)” value read?
**A.** 25%

**Q.** With `CCCCn1cc(CN(C)C)c2cc(Br)ccc21` as the compound, how does the “inhibition (INH)” value read?
**A.** 14%

**Q.** For `Cc1ccc2c(c1)c(CN1CCCCC1)cn2CCCCN1CCCCC1`, which “inhibition (INH)” value is on record?
**A.** 4%

**Q.** With `CCCCn1cc(CN2CCCCC2)c2cc(C)ccc21` as the compound, how does the “inhibition (INH)” value read?
**A.** 21%

**Q.** With `Brc1ccc2c(c1)c(CN1CCCCC1)cn2Cc1ccccc1` as the compound, how does the “inhibition (INH)” value read?
**A.** 45%

Species: Homo sapiens
Assay: (§1) Suppression of okadaic acid-induced inhibition of PP1/PP2A in human SHSY-5Y cells at 0.1 uM using pNPP as substrate assessed as remaining total phosphatase activity incubated for 30 mins by colorimetric assay (reference value: 68 +/- 2%)
Assay type: cell-based
Summary of the method: (§2)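 SH-SY5Y cells treated with compound at 0.1 μM plus okadaic acid 15 nM (24 h preincubation, then coincubation). Medium removed; assay buffer with pNPP (10 mM) added, 30 min at 37 °C in the dark, absorbance at 405 nm. For Ser/Thr activity, 1 mM orthovanadate added to the buffer. Expressed as % of untreated cells; at least four experiments.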

**Q.** Which Activity does the source give for `Brc1ccc2[nH]cc(CN3CCCCC3)c2c1` here?
**A.** 74%

**Q.** Which Activity does the source give for `CN(C)Cc1cn(CCCCN2CCCCC2)c2ccc(Br)cc12` here?
**A.** 73%

**Q.** For `CN(C)Cc1cn(Cc2ccccc2)c2ccc(Br)cc12`, which Activity is on record?
**A.** 81%

**Q.** With `CCCCn1cc(CN2CCCCC2)c2cc(Br)ccc21` as the compound, how does the Activity read?
**A.** 78%

**Q.** Which Activity does the source give for `CCOC(=O)CCCn1cc(CN(C)C)c2cc(Br)ccc21` here?
**A.** 76%

**Q.** With `C#CCn1cc(CN(C)C)c2cc(C)ccc21` as the compound, how does the Activity read?
**A.** 80%

**Q.** With `CN(C)Cc1c[nH]c2ccccc12` [GRAMINE] as the compound, how does the Activity read?
**A.** 80%

**Q.** With `CCCCn1cc(CN(C)C)c2cc(Br)ccc21` as the compound, how does the Activity read?
**A.** 81%

**Q.** With `Cc1ccc2c(c1)c(CN1CCCCC1)cn2CCCCN1CCCCC1` as the compound, how does the Activity read?
**A.** 72%

**Q.** For `CC12CC3CC(C)(C1)CC(N)(C3)C2`, which Activity is on record?
**A.** 77%

**Q.** Which Activity does the source give for `CCCCn1cc(CN2CCCCC2)c2cc(C)ccc21` here?
**A.** 69%

**Q.** With `Brc1ccc2c(c1)c(CN1CCCCC1)cn2Cc1ccccc1` as the compound, how does the Activity read?
**A.** 79%

System: Voltage-gated calcium channel
Assay: Inhibition of VGCC in human SHSY-5Y cells assessed as reduction of K+-evoked cytosolic ca2+ at 3 uM incubated for 10 mins prior to KCl addition by Fluo-4-AM probe-based fluorescence analysis
Assay type: cell-based
Summary of the method: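 SH-SY5Y cells grown to confluence over 48 h, then loaded with 10 μM Fluo-4/AM and 0.2% pluronic acid in Krebs–HEPES (pH 7.4) for 45 min at 37 °C and washed. Compound added 10 min before depolarisation with KCl 70 mM. Fluorescence read at ex 485/em 520 nm and normalised to Fmax (Triton X-100) and Fmin (MnCl2). Inhibition taken against the K+ response without compound; ≥6 experiments.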

**Q.** With `COC(=O)C1=C(C)NC(C)=C(C(=O)OC)C1c1ccccc1[N+](=O)[O-]` [NIFEDIPINE] as the compound, how does the “inhibition (INH)” value read?
**A.** 73%

System: SH-SY5Y
Assay: Neuroprotective activity in human SH-SY5Y cells assessed as reversal of okadaic acid-induced cytotoxicity at 0.1 uM preincubated for 24 hrs followed by […] by MTT assay
Assay type: functional

**Q.** Which Activity does the source give for `COc1ccc2[nH]cc(CCNC(C)=O)c2c1` [MELATONIN] here?
**A.** 43%

**Q.** Which Activity does the source give for `Brc1ccc2[nH]cc(CN3CCCCC3)c2c1` here?
**A.** 60%

**Q.** For `CN(C)Cc1cn(CCCCN2CCCCC2)c2ccc(Br)cc12`, which Activity is on record?
**A.** 31%

**Q.** For `CN(C)Cc1cn(Cc2ccccc2)c2ccc(Br)cc12`, which Activity is on record?
**A.** 56%

**Q.** With `CCCCn1cc(CN2CCCCC2)c2cc(Br)ccc21` as the compound, how does the Activity read?
**A.** 71%

**Q.** Which Activity does the source give for `CCOC(=O)CCCn1cc(CN(C)C)c2cc(Br)ccc21` here?
**A.** 58%

**Q.** Which Activity does the source give for `C#CCn1cc(CN(C)C)c2cc(C)ccc21` here?
**A.** 12%

**Q.** Which Activity does the source give for `CN(C)Cc1c[nH]c2ccccc12` [GRAMINE] here?
**A.** 45%

**Q.** For `CCCCn1cc(CN(C)C)c2cc(Br)ccc21`, which Activity is on record?
**A.** 66%

**Q.** With `Cc1ccc2c(c1)c(CN1CCCCC1)cn2CCCCN1CCCCC1` as the compound, how does the Activity read?
**A.** 26%

**Q.** For `CCCCn1cc(CN2CCCCC2)c2cc(C)ccc21`, which Activity is on record?
**A.** 46%

**Q.** For `Brc1ccc2c(c1)c(CN1CCCCC1)cn2Cc1ccccc1`, which Activity is on record?
**A.** 54%

System: SH-SY5Y
Assay: Cytotoxicity against human SH-SY5Y cells assessed as reduction of cell viability at <10 uM incubated for 48 hrs by MTT assay
Assay type: cell-based
Summary of the method: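 SH-SY5Y cells exposed to compounds for 48 h; viability read by MTT reduction (final 0.3 mg/mL, 2 h at 37 °C in the dark), formazan dissolved in DMSO, absorbance at 540 nm, expressed as % of untreated cells.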

**Q.** Which Activity does the source give for `Brc1ccc2[nH]cc(CN3CCCCC3)c2c1` here?
**A.** Non-Toxic

**Q.** For `CN(C)Cc1cn(CCCCN2CCCCC2)c2ccc(Br)cc12`, which Activity is on record?
**A.** Non-Toxic

**Q.** Which Activity does the source give for `CN(C)Cc1cn(Cc2ccccc2)c2ccc(Br)cc12` here?
**A.** Non-Toxic

**Q.** For `CCCCn1cc(CN2CCCCC2)c2cc(Br)ccc21`, which Activity is on record?
**A.** Non-Toxic

**Q.** Which Activity does the source give for `CCOC(=O)CCCn1cc(CN(C)C)c2cc(Br)ccc21` here?
**A.** Non-Toxic

**Q.** Which Activity does the source give for `C#CCn1cc(CN(C)C)c2cc(C)ccc21` here?
**A.** Non-Toxic

**Q.** For `CCCCn1cc(CN(C)C)c2cc(Br)ccc21`, which Activity is on record?
**A.** Non-Toxic

**Q.** Which Activity does the source give for `Cc1ccc2c(c1)c(CN1CCCCC1)cn2CCCCN1CCCCC1` here?
**A.** Non-Toxic

**Q.** For `CCCCn1cc(CN2CCCCC2)c2cc(C)ccc21`, which Activity is on record?
**A.** Non-Toxic

**Q.** With `Brc1ccc2c(c1)c(CN1CCCCC1)cn2Cc1ccccc1` as the compound, how does the Activity read?
**A.** Non-Toxic

Species: Bos taurus
Assay: Inhibition of VGCC in bovine chromaffin cells assessed as reduction in depolarization-evoked Ca2+ current at 1 uM at -80 mV holding potential using 50 millisec depolarization pulses every 20 secs by patch clamp method
Assay type: cell-based

**Q.** For `CCCCn1cc(CN2CCCCC2)c2cc(Br)ccc21`, which inhibition is on record?
**A.** Active

**Q.** For `CN(C)Cc1c[nH]c2ccccc12` [GRAMINE], which inhibition is on record?
**A.** Active

**Q.** With `CCCCn1cc(CN2CCCCC2)c2cc(C)ccc21` as the compound, how does the inhibition read?
**A.** Active

**Q.** With `Brc1ccc2c(c1)c(CN1CCCCC1)cn2Cc1ccccc1` as the compound, how does the inhibition read?
**A.** Active

Species: Homo sapiens
Assay: as §1, with “Ser/Thr” for “total”, “mins in presence of tyrosine phosphatase inhibitor sodium orthovanadate” for “mins”, “61” for “68”, “3%)” for “2%)”
Assay type: cell-based
Summary of the method: as §2

**Q.** With `Brc1ccc2[nH]cc(CN3CCCCC3)c2c1` as the compound, how does the Activity read?
**A.** 67%

**Q.** With `CN(C)Cc1cn(CCCCN2CCCCC2)c2ccc(Br)cc12` as the compound, how does the Activity read?
**A.** 68%

**Q.** Which Activity does the source give for `CN(C)Cc1cn(Cc2ccccc2)c2ccc(Br)cc12` here?
**A.** 78%

**Q.** For `CCCCn1cc(CN2CCCCC2)c2cc(Br)ccc21`, which Activity is on record?
**A.** 79%

**Q.** Which Activity does the source give for `CCOC(=O)CCCn1cc(CN(C)C)c2cc(Br)ccc21` here?
**A.** 66%

**Q.** Which Activity does the source give for `C#CCn1cc(CN(C)C)c2cc(C)ccc21` here?
**A.** 74%

**Q.** For `CN(C)Cc1c[nH]c2ccccc12` [GRAMINE], which Activity is on record?
**A.** 76%

**Q.** For `CCCCn1cc(CN(C)C)c2cc(Br)ccc21`, which Activity is on record?
**A.** 76%

**Q.** Which Activity does the source give for `Cc1ccc2c(c1)c(CN1CCCCC1)cn2CCCCN1CCCCC1` here?
**A.** 70%

**Q.** For `CC12CC3CC(C)(C1)CC(N)(C3)C2`, which Activity is on record?
**A.** 78%

**Q.** For `CCCCn1cc(CN2CCCCC2)c2cc(C)ccc21`, which Activity is on record?
**A.** 66%

**Q.** Which Activity does the source give for `Brc1ccc2c(c1)c(CN1CCCCC1)cn2Cc1ccccc1` here?
**A.** 70%

System: not listed separately
Assay: (§3) Neuroprotective activity in Sprague-Dawley rat hippocampal cells assessed as reversal of glutamate-induced cytotoxicity at 10 uM incubated for 4 hrs by MTT assay
Assay type: functional, Hippocampal neurone
Summary of the method: (§4)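 Hippocampal slices from 2-month-old Sprague–Dawley rats stabilized 45 min at 34 °C, then coincubated 4 h with compound and glutamate 1 mM. Viability by MTT (0.3 mg/mL, 30 min), absorbance at 540 nm. Reported as % protection relative to glutamate-only slices; at least four tissue batches in quadruplicate.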

**Q.** With `CCCCn1cc(CN(C)C)c2cc(Br)ccc21` as the compound, how does the Activity read?
**A.** 40%

System: Hippocampal neurone
Assay: as §3
Assay type: functional
Summary of the method: as §4

**Q.** For `CCOC(=O)CCCn1cc(CN(C)C)c2cc(Br)ccc21`, which Activity is on record?
**A.** Active

Source: ChEMBL document CHEMBL4477210, “Gramine Derivatives Targeting Ca(2+) Channels and Ser/Thr Phosphatases: A New Dual Strategy for the Treatment of Neurodegenerative Diseases” (J Med Chem, 2016)
